Results gathered from unrelated publications.
Compare with care: the assays were run in different laboratories. Converted amounts (≈) assume the structure as drawn.

| Compound | organism | test | system | conditions | endpoint | result |
| --- | --- | --- | --- | --- | --- | --- |
| C/C(=N/NC(=O)c1cn(-c2ccccc2)nc1-c1ccccc1)c1c(O)cc(C)oc1=O | Bacillus subtilis | microbial growth | – | – | MIC | 50 mg/L (≈ 117 µM) |
| C#CCOC(=O)ON=C1C=CC(=C(C#N)c2ccccc2)C=C1 | Nakaseomyces glabratus | microbial growth, broth dilution | ATCC15126 | 48 h | MIC | 16 mg/L (≈ 52.6 µM) |
| C[C@@H]1[C@H](O)[C@@H](C)/C=C/C=C/C=C/C=C/C=C/C=C/C=C/[C@H](O[C@@H]2O[C@H](C)[C@@H](O)[C@H](N)[C@@H]2O)C[C@@H]2O[C@](O)(C[C@@H](O)C[C@@H](O)[C@H](O)CC[C@@H](O)C[C@@H](O)CC(=O)O[C@H]1C)C[C@H](O)[C@H]2C(=O)O | Cryptococcus neoformans | microbial growth, broth dilution | H99 | 48 h | MIC | 0.5 mg/L (≈ 0.541 µM) |
| Cc1ccc(NC(=O)c2ccc(COC(Cn3ccnc3)c3ccc(Cl)cc3Cl)cc2)cc1 (stereo not drawn) | Nakaseomyces glabratus | microbial growth, broth dilution | – | – | MIC80 | 0.06 mg/L (≈ 0.125 µM) |
| O=C(O)c1cn(C2CC2)c2cc(N3CCNCC3)c(F)cc2c1=O | Bacillus subtilis | microbial growth, well diffusion | ATCC6051 | 100 µg/mL | inhibition zone | 30 mm |
| O=C(Nc1ccc(Br)cc1)c1ccc(COC(Cn2ccnc2)c2ccc(Cl)cc2Cl)cc1 (stereo not drawn) | Nakaseomyces glabratus | microbial growth, broth dilution | – | – | MIC80 | 0.125 mg/L (≈ 0.229 µM) |
| C#CCON=C1C=CC(=C(C#N)c2ccccc2)C=C1 | Nakaseomyces glabratus | microbial growth, broth dilution | ATCC15126 | 48 h | MIC | 16 mg/L (≈ 61.5 µM) |
| O=C(Nc1ccc2[nH]ccc2c1)c1ccc(COC(Cn2ccnc2)c2ccc(Cl)cc2Cl)cc1 (stereo not drawn) | Nakaseomyces glabratus | microbial growth, broth dilution | – | – | MIC80 | 128 mg/L (≈ 253 µM) |
| C=CC(=O)ON=C1C=CC(=C(C#N)c2ccccc2)C=C1 | Nakaseomyces glabratus | microbial killing, broth dilution | ATCC15126 | 48 h | MFC | 16 mg/L (≈ 57.9 µM) |
| C/C(=N/NC(=O)c1cn(-c2ccccc2)nc1-c1ccc(C)cc1)c1c(O)cc(C)oc1=O | Bacillus subtilis | microbial growth | – | – | MIC | 50 mg/L (≈ 113 µM) |
| CC(=O)N1CCN(c2ccc(OCC3COC(Cn4ccnc4)(c4ccc(Cl)cc4Cl)O3)cc2)CC1 (stereo not drawn) | Nakaseomyces glabratus | microbial growth, broth dilution | ATCC15126 | 48 h | MIC | 8 mg/L (≈ 15.1 µM) |
| C[C@@H]1[C@H](O)[C@@H](C)/C=C/C=C/C=C/C=C/C=C/C=C/C=C/[C@H](O[C@@H]2O[C@H](C)[C@@H](O)[C@H](N)[C@@H]2O)C[C@@H]2O[C@](O)(C[C@@H](O)C[C@@H](O)[C@H](O)CC[C@@H](O)C[C@@H](O)CC(=O)O[C@H]1C)C[C@H](O)[C@H]2C(=O)O | Cryptococcus neoformans | microbial growth, broth dilution | – | 72 h | MIC | 0.25 mg/L (≈ 0.271 µM) |
| O=C(Nc1ccc2ccccc2c1)c1ccc(COC(Cn2ccnc2)c2ccc(Cl)cc2Cl)cc1 (stereo not drawn) | Nakaseomyces glabratus | microbial growth, broth dilution | – | – | MIC80 | 64 mg/L (≈ 124 µM) |
| CC1(C)S[C@@H]2[C@H](NC(=O)[C@H](N)c3ccccc3)C(=O)N2[C@H]1C(=O)O | Bacillus subtilis | microbial growth | – | – | MIC | 2 mg/L (≈ 5.72 µM) |
| CC(=O)ON=C1C=CC(=C(C#N)c2ccccc2)C=C1 | Nakaseomyces glabratus | microbial killing, broth dilution | ATCC15126 | 48 h | MFC | 16 mg/L (≈ 60.5 µM) |
